Several values for one entry are separate records, joined by “and”; a condition that tells them apart may be missing. Equal values may be shown once.
Legend:
[1] = test system: human stem-cell-derived motor neurons carrying the ALS-causing SOD1^A4V mutation; assay: Motor neuron CPA survival assay, SOD1^A4V ALS motor neurons
[2] = target: HGK (Homo sapiens, UniProt O95819); assay: Cell-free radiolabeled ATP kinase assay; type: biochemical
Method in brief: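 Recombinant HGK and substrate with test compound in radiometric HotSpot assay at 25°C: ATP plus 33P-ATP at 10 μM final, 120 min, then spotted on P81 filter paper and washed. IC50 from 10 concentrations, 0.0002–0.1 μM in 2-fold steps. Otherwise single concentrations were used; the 371-kinase panel was run at 0.1 μM. Activity is % remaining versus DMSO alone.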

[3] = target: MLK3 (Homo sapiens, UniProt Q16584); assay: Cell-free radiolabeled ATP kinase assay; type: biochemical; conditions: for activity at MLK3: single concentration, cell-free
Chain of MLK3 (Q16584 whole entry): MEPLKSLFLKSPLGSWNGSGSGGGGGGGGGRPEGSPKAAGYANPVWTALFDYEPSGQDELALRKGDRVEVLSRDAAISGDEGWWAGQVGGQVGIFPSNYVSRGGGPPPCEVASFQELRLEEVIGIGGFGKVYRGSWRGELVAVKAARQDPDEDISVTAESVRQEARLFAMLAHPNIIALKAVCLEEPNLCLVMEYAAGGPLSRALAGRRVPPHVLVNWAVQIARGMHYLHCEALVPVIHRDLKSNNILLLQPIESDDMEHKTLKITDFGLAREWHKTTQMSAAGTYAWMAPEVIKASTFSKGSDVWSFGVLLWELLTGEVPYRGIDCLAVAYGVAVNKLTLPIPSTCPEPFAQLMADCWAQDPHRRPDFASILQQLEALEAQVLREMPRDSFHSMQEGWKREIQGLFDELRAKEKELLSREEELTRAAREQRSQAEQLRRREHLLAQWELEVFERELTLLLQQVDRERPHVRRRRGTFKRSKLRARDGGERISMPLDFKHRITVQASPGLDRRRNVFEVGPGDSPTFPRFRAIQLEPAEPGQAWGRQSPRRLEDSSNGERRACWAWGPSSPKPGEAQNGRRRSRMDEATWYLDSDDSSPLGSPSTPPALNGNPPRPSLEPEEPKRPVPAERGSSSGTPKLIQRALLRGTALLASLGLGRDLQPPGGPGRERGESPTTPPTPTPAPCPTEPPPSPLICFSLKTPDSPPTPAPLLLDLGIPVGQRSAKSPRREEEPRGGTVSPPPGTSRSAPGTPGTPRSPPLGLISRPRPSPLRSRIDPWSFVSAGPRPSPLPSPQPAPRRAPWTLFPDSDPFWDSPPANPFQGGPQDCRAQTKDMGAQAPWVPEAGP

[4] = test system: TNFα release in LPS-stimulated mouse N9 microglial cells; assay: TNFα ELISA in LPS-stimulated N9 microglia; type: cell-based; conditions: for EC50: Mus musculus, N9, 24 h, read-out: EC50 for decrease of TNFα secretion
Method in brief: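 N9 mouse microglia were plated at 8000 cells/well on gelatin in DMEM/10% FBS. At 24 h, cells were treated with LPS (E. coli O111:B4) plus test compound at stated concentrations. 24 h later, medium TNFα was measured by ELISA (A450, 540 nm correction). Viability of remaining cells was checked by AlamarBlue, 4 h at 37°C. n = 2 wells; means ± SEM.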

[5] = target: MLK1 (Homo sapiens, UniProt P80192); assay: Cell-free radiolabeled ATP kinase assay; type: biochemical; conditions: single concentration
Chain of MLK1 (P80192 whole entry): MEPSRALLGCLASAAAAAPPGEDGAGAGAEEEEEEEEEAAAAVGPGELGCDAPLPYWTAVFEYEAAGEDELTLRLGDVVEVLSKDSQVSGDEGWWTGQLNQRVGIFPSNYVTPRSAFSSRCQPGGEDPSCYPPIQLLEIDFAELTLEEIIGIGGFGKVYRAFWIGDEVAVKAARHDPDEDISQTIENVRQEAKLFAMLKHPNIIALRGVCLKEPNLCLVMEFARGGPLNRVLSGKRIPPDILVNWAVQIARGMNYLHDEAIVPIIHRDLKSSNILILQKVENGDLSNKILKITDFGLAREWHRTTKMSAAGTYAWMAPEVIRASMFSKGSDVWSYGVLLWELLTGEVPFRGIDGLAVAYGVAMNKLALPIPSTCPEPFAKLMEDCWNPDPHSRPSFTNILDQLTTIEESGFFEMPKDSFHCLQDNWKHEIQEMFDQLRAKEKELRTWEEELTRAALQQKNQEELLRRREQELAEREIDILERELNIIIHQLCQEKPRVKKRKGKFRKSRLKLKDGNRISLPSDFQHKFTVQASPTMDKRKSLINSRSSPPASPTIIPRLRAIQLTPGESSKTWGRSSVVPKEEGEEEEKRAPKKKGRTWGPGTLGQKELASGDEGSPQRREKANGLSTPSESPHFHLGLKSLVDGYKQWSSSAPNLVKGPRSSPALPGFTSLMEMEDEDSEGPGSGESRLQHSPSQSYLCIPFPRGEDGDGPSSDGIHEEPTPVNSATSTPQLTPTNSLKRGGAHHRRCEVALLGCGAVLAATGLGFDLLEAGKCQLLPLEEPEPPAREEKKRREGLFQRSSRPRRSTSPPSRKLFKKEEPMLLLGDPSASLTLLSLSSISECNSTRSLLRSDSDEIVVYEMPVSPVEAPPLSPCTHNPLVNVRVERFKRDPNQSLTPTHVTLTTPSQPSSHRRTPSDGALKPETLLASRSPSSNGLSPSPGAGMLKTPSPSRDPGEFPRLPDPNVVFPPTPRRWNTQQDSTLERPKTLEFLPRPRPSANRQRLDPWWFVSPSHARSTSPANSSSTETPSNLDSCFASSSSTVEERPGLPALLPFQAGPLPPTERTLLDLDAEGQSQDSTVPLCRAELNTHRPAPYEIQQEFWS
Method in brief: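 MLK1 radiometric HotSpot assay: recombinant kinase and substrate at 25°C with ATP plus 33P-ATP at 10 μM final, 120 min, spotted on P81 paper and washed. Single-dose panel run at 0.1 μM; IC50 series for MLK1 spanned 0.002–1 μM in 2-fold steps. Read-out is % remaining activity versus DMSO.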

[6] = test system: kinases assayed in cell-free conditions; assay: Kinase selectivity score from published cell-free panels; type: biochemical
[7] = test system: motor neurons differentiated from human induced pluripotent stem cells derived from a healthy patient; assay: Motor neuron CPA survival assay, healthy-patient iPSC-derived motor neurons; type: cell-based; conditions: CPA-treated healthy human motor neurons, 72 h
[8] = In vivo pharmacokinetics, IP injection or oral gavage; design: species or system mouse; conditions: for Brain AUC / Brain mean Cmax / Kp at 3 h / Cmax: mouse; for Brain AUC / Brain mean Cmax: ± SEM; for Kp at 3 h / Cmax: male, B6SJLF1/J; for Kp at 3 h: brain and plasma; for Cmax: plasma
Method in brief: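 Dosing solution: DMSO stock diluted to 2 mg/mL in 40% PEG-400 plus 55% of a 20% hydroxypropyl-β-cyclodextrin solution. Given at 10 mg/kg IP or by oral gavage to 8-week-old male wild-type B6SJLF1/J mice, n = 3 per route per time point. At 15 min, 3, 8 or 24 h: trunk blood (EDTA 50 mM final, plasma) and fresh brain taken. Analysed by LC-MS against calibration curves; means ± SEM.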

[9] = test system: JNK pathway; assay: Western blots of JNK pathway in CPA-treated motor neurons; type: cell-based, mouse; conditions: western blot
Method in brief: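 Day-6 embryoid bodies from mouse ES cells (HB9::GFP reporter, human SOD1 transgene; RA 1 μM + SAG 0.5 μM) were given CPA 10 μM plus test compound 0.5 μM for 4 h, then lysed in HEPES/Triton/SDS buffer. Immunoblots used phospho-JNK (Thr183/Tyr185), phospho-c-Jun (Ser63), phospho-MKK4 (Ser257), total proteins and cleaved caspase 3 at 1:1000, with GAPDH at 1:3000. Signals normalised to GAPDH, phospho to total, and expressed as % of CPA; n = 2 differentiations; unpaired two-tailed t-tests.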

[10] = test system: CPA-treated motor neurons; assay: CPA-treated motor neurons, PKC/ABL inhibitors; type: cell-based; conditions: data not shown
[11] = test system: HGK; conditions: 1 μM; ref Goodfellow et al., 2013; cited from earlier work
[12] = ref Goodfellow et al. (2013); cited from earlier work
[13] = test system: HIV-mediated microgliosis in the brain; conditions: mice, ref Marker et al. (2013), cited from earlier work
[14] = test system: SOD1^G93A mutant rats; conditions: late-stage SOD1^G93A mutant rats; ref Trias et al., 2016; cited from earlier work
[15] = ref Tang et al., 2012; cited from earlier work
[16] = test system: mouse stem cell-derived motor neurons; conditions: CPA-treated; ref Thams et al., 2019; cited from earlier work
[17] = CPA-treated SOD1^A4V motor neurons
[18] = CPA 10 μM + compound 0.5 μM, 4 h

Chain of HGK (Homo sapiens, UniProt O95819) (O95819 whole entry): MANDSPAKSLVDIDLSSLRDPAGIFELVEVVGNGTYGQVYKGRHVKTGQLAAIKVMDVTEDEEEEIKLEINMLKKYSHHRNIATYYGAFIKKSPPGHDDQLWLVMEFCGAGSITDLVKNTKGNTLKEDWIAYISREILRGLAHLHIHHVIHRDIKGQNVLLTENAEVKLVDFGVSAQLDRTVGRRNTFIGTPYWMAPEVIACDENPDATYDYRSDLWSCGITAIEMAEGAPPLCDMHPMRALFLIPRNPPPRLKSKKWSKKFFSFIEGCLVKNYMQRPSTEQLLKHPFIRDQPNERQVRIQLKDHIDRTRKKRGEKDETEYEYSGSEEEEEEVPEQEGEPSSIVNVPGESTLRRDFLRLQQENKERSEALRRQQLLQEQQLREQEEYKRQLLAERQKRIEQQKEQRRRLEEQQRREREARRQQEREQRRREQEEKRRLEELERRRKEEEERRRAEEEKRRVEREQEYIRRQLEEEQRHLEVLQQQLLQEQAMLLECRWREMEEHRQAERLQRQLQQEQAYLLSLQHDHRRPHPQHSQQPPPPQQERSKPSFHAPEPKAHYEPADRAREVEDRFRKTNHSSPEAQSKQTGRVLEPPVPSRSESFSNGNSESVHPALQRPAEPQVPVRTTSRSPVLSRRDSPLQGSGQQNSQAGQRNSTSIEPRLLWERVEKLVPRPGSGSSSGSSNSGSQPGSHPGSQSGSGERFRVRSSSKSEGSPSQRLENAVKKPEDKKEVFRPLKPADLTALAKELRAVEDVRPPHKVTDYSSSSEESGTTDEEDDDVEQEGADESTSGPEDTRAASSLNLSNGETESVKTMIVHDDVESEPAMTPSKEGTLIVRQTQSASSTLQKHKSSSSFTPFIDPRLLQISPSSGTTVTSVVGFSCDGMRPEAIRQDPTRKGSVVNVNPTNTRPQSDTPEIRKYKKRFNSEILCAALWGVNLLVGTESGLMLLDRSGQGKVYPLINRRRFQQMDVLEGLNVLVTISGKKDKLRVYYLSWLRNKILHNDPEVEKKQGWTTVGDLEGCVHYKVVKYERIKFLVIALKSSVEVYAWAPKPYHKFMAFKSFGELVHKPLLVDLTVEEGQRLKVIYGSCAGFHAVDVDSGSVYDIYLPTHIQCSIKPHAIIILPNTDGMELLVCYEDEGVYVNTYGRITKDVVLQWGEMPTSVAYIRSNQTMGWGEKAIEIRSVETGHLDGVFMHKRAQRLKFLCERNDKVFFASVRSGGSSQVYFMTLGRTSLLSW

Q: Which “neuroprotection in CPA survival assay” value [1, 17] does the source give for `CN1CC2CCC(C1)N2Cc1ccc(-c2cnc3[nH]cc(-c4cccc5[nH]ncc45)c3c2)cc1` [12e, 4-(5-(4-((3-Methyl-3,8-diazabicyclo[3.2.1]octan-8-yl)methyl)phenyl)-1H-pyrrolo[2,3-b]pyridin-3-yl)-1H-indazole] here?
A: highly neuroprotective

Q: And the “inhibition of HGK activity” value ([2]; single concentration, cell-free)?
A: strongly inhibited HGK activity

Q: What about the “activity at MLK3” value [3] of the same molecule?
A: little activity at MLK3

Q: And the “effect on TNFα release at 0.5 μM” value ([4]; 0.5 μM, LPS-stimulated N9 microglia)?
A: did not inhibit TNFα release

Q: And the “effect on TNFα levels” value ([4]; LPS-stimulated N9 microglia)?
A: did not significantly decrease TNFα levels

Q: And the “inhibition of MLK1” value [5]?
A: inability to inhibit MLK3 and MLK1

Q: For `Nc1ncc(C(=O)NC2CN(C(=O)C3CC3)C2)c2ccc(-c3cccc(F)c3)nc12` [GNE-495], which “selectivity score (kinases with <20% activity remaining / total kinases assayed)” value ([6]; 1 μM, cell-free, calculated from published data, ref Ndubaku et al., 2015) is on record?
A: 0.01

Q: And the “rescue of CPA toxicity / neuroprotection” value [7]?
A: neuroprotective

Q: Which “concentration at which maximum efficacy (Emax) was observed” value [1, 17] does the source give for `OCCN1CCN(Cc2ccc(-c3cnc4[nH]cc(-c5cccc(Cl)c5)c4c3)cc2)CC1` [Prostetin/12k, 2-(4-(4-(3-(3-Chlorophenyl)-1H-pyrrolo[2,3-b]pyridin-5-yl)benzyl)piperazin-1-yl)ethan-1-ol] here?
A: 0.5 µM

Q: What about the EC50 ([1]; Homo sapiens, Neuron, 72 h, read-out: EC50 in motor neuron survival assay) of the same molecule?
A: 100 nM

Q: And the “Brain AUC” value ([8]; 10 mg/kg IP)?
A: 11570 (±1655) μg/L•h

Q: What about the “Brain mean Cmax” value ([8]; 10 mg/kg IP) of the same molecule?
A: 1162 (±91.99) μg/kg

Q: What about the “Brain AUC” value ([8]; 10 mg/kg OG) of the same molecule?
A: 8429 (±1458) μg/L•h

Q: And the “Brain mean Cmax” value ([8]; 10 mg/kg OG)?
A: 658.9 (±257.7) μg/kg

Q: What about the “brain Cmax” value ([8]; IP-injected animals, 10 mg/kg) of the same molecule?
A: 1162 ng/g and 2.60 μM

Q: And the Kp at 3 h ([8]; ip, 10 mg/kg)?
A: 3

Q: What about the Kp at 3 h ([8]; oral, 10 mg/kg) of the same molecule?
A: 3.3

Q: What about the Cmax ([8]; ip, 10 mg/kg) of the same molecule?
A: 454 ng/mL

Q: And the Cmax ([8]; po, 10 mg/kg)?
A: 184 ng/mL

Q: What about the “inhibition of JNK pathway components” value ([9]; Fig. S2) of the same molecule?
A: effectively inhibit the same JNK pathway components as compound 1

Q: And the IC50 [2]?
A: 0.3 nM

Q: And the “activity at MLK3” value [3]?
A: slightly decreased inhibition of MLK3

Q: What about the “concentrations that significantly attenuated TNFα release” value ([4]; LPS-stimulated N9 microglia) of the same molecule?
A: ≥ 0.5 µM

Q: And the EC50 [4]?
A: ~470 nM

Q: And the “potency relative to compound 1 (fold less potent)” value ([4]; suppression of TNFα release)?
A: ~ 5 x

Q: Which “protection of CPA-treated motor neurons” value [10] does the source give for `CS(=O)(=O)O.Cn1cc(C2=C(c3cn(CCCSC(=N)N)c4ccccc34)C(=O)NC2=O)c2ccccc21` [Ro-318220 mesylate] here?
A: mildly protective

Q: For `COc1cc(Nc2c(C#N)cnc3cc(OCCCN4CCN(C)CC4)c(OC)cc23)c(Cl)cc1Cl` [bosutinib], which “protection of CPA-treated motor neurons” value [10] is on record?
A: mildly protective

Q: Which “maximum motor neuron survival compared to untreated controls” value ([1]; CPA 33 μM, 72 h, CPA alone ~10%) does the source give for `CN1CCN(Cc2ccc(-c3cnc4[nH]cc(-c5ccc6[nH]ccc6c5)c4c3)cc2)CC1` [compound 1, 3-(1H-Indol-5-yl)-5-(4-((4-methylpiperazin-1-yl)methyl)phenyl)-1H-pyrrolo[2,3-b]pyridine, reference compound] here?
A: 102%

Q: And the “concentration at which maximum efficacy (Emax) was observed” value [1, 17]?
A: 1 µM

Q: And the “Brain AUC” value ([8]; 10 mg/kg IP)?
A: 1568 (±147.1) μg/L•h

Q: What about the “Brain mean Cmax” value ([8]; 10 mg/kg IP) of the same molecule?
A: 208.8 (±10.21) μg/kg

Q: What about the “Brain AUC” value ([8]; 10 mg/kg OG) of the same molecule?
A: 567.2 (±110.5) μg/L•h

Q: And the “Brain mean Cmax” value ([8]; 10 mg/kg OG)?
A: 83.35 (±21.40) μg/kg

Q: What about the Kp at 3 h ([8]; ip, 10 mg/kg) of the same molecule?
A: 0.23

Q: And the Kp at 3 h ([8]; oral, 10 mg/kg)?
A: 0.19

Q: And the Cmax ([8]; ip, 10 mg/kg)?
A: 972 ng/mL

Q: And the Cmax ([8]; po, 10 mg/kg)?
A: 476 ng/mL

Q: What about the “JNK activation (phospho-JNK Thr183/Tyr185) compared to CPA alone” value [9, 18] of the same molecule?
A: significantly decreased JNK activation

Q: And the “phosphorylation of MKK4 at Ser257” value [9, 18]?
A: attenuated the phosphorylation

Q: And the IC50 [2]?
A: 5.93 nM

Q: What about the “inhibition of HGK activity” value [11] of the same molecule?
A: > 99%

Q: And the IC50 [3]?
A: 18.6 nM

Q: And the “selectivity score (kinases with <20% activity remaining / total kinases assayed)” value ([6]; similar conditions, based on data from ref Goodfellow et al. (2013))?
A: 0.36

Q: What about the EC50 [4] of the same molecule?
A: 200 nM

Q: And the “bioavailability (%F) as measured in the plasma” value [12]?
A: 41

Q: What about the “rescue of CPA toxicity / neuroprotection” value [7] of the same molecule?
A: neuroprotective

Q: And the “effect on HIV-mediated microgliosis in the brain” value ([13]; IP 10 mg/kg twice a day for 28 days)?
A: attenuate Human Immunodeficiency Virus (HIV)-mediated microgliosis

Q: And the “tolerability over long-term dosing” value [13]?
A: well-tolerated

Q: For `Cc1ccc(NC(=O)c2ccc(CN3CCN(C)CC3)cc2)cc1Nc1nc(-c2cccnc2)cs1` [masitinib], which “effect on microgliosis and disease progression” value [14] is on record?
A: attenuate microgliosis and slow disease progression

Q: With `CCN(CC)CCNC(=O)c1c(C)[nH]c(/C=C2\C(=O)Nc3ccc(F)cc32)c1C` [sunitinib] as the molecule, how does the blood-brain barrier crossing [15] read?
A: does not readily cross the blood-brain barrier

Q: What about the “protection of motor neurons from ER stress” value [16] of the same molecule?
A: protect motor neurons from ER stress

— article PMC7253076 (Cell chemical biology, 2019)
